# Source: ChEMBL document CHEMBL1125819, “Novel benzamides as selective and potent gastrokinetic agents. 2. Synthesis and structure-activity relationships of 4-amino-5-chloro-2-ethoxy-N-[[4-(4-fluorobenzyl)-2- morpholinyl]methyl] benzamide citrate (AS-4370) and related compounds” (J Med Chem, 1991)
# How the values were obtained:
# [1] = target: Serotonin 1 (5-HT1) receptor (Rattus norvegicus, UniProt P28564+P30940+P19327+P28565); assay: Inhibitory activity against 5-hydroxytryptamine 1 receptor by 3H ligand binding experiments.; assay type: protein assay
# Summary of the method: (§1)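 Competition binding on rat brain synaptic membranes at 10 mg wet tissue per assay, with compounds at 0.01–1000 μM. Radioligand and tissue: S1, [3H]serotonin, frontal cortex; S2, [3H]spiperone, frontal cortex; α1, [3H]WB-4101, whole brain; α2, [3H]clonidine, whole brain. Assays ended by rapid filtration and scintillation counting. IC50 was derived by probit analysis.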
# Rattus norvegicus = assay: Gastric emptying of phenol red semisolid meal in rats at dose of 2.0 mg/kg, administered perorally.; assay type: functional; details: route oral
# [2] = target: T1, Adrenergic receptor alpha-1 (Rattus norvegicus, UniProt P15823+P23944+P43140); assay: Inhibitory activity against Alpha-1 adrenergic receptor by 3H ligand binding experiments.; assay type: protein assay; summary of the method: as §1
# T1 sequence (P15823 whole entry): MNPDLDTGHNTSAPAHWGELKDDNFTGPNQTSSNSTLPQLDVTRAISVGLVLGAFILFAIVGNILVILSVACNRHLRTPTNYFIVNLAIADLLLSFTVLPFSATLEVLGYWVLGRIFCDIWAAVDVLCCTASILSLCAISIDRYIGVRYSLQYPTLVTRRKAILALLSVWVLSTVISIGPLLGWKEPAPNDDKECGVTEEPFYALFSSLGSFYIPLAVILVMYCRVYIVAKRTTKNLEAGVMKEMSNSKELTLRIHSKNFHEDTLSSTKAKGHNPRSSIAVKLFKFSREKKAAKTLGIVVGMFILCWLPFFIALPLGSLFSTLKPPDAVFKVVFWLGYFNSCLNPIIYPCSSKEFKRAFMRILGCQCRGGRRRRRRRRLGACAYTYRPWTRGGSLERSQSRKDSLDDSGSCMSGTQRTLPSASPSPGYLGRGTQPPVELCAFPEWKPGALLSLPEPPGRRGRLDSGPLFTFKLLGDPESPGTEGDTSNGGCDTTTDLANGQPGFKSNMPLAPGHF
# T1 sequence (P23944 whole entry): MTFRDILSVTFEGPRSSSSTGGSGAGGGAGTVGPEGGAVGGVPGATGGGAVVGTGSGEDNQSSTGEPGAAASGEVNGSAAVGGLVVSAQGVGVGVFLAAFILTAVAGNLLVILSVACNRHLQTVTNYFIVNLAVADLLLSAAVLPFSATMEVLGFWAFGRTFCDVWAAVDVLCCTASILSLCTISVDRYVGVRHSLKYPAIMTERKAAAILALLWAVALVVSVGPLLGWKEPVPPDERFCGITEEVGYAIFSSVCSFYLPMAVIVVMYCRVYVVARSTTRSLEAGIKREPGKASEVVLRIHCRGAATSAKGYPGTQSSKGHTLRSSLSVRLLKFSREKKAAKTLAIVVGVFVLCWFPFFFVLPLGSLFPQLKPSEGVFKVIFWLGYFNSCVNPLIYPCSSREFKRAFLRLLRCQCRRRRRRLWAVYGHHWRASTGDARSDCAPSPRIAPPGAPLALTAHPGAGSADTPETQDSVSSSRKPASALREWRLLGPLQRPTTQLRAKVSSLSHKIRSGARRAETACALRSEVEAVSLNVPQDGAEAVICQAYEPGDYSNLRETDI
# T1 sequence (P43140 whole entry): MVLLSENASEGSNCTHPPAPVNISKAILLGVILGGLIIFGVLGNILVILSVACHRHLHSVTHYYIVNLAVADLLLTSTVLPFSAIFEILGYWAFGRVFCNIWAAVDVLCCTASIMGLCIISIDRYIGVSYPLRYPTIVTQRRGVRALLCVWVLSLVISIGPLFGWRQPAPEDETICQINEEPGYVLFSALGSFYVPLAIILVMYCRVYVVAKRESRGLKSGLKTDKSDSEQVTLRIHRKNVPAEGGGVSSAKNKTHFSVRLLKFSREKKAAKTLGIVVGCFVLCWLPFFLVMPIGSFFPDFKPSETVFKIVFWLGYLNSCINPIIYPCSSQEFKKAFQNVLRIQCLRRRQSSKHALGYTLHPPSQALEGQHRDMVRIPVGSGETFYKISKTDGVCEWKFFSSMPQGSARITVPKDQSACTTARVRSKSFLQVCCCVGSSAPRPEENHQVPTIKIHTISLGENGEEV
# Canis familiaris [3] = organism: Canis familiaris; assay: Effective dose required to inhibit 50% of apomorphine effect; assay type: functional; details: Canis lupus familiaris
# Summary of the method: (§2)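 Dogs received oral test article, then were challenged with apomorphine, and vomiting frequency was counted; saline controls were run. ED50 with 95% confidence limits was derived by probit analysis. Significance versus control was tested by Student's t test.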
# Canis familiaris [4] = assay: Compound was tested for anti-apomorphine effect in 2 dogs and the vomiting frequency expressed at a dose of 1.0 mg/kg perorally.; assay type: functional, Canis lupus familiaris; details: route oral; summary of the method: as §2
# Canis familiaris [5] = organism: Canis familiaris; assay: Effective dose required to inhibit 50% of apomorphine effect(95% confidence limits); assay type: functional; details: Canis lupus familiaris
# Summary of the method: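 Dogs were given the test drug orally, with saline controls, and then challenged with apomorphine. Vomiting frequency was counted in groups of 2–8 dogs per dose. ED50 and its 95% confidence limits were obtained by probit analysis. Significance against controls used Student's t test.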
# Canis familiaris [6] = assay: Compound was tested for anti-apomorphine effect in 3 dogs and the vomiting frequency expressed at a dose of 0.5 mg/kg perorally.; assay type: functional, Canis lupus familiaris; details: route oral; summary of the method: as §2
# [7] = target: T2, Adrenergic receptor alpha-2 (Rattus norvegicus, UniProt P22086+P19328+P22909); assay: Inhibitory activity against alpha-2 adrenergic receptor by 3H ligand binding experiments.; assay type: protein assay
# T2 sequence (P22086 whole entry): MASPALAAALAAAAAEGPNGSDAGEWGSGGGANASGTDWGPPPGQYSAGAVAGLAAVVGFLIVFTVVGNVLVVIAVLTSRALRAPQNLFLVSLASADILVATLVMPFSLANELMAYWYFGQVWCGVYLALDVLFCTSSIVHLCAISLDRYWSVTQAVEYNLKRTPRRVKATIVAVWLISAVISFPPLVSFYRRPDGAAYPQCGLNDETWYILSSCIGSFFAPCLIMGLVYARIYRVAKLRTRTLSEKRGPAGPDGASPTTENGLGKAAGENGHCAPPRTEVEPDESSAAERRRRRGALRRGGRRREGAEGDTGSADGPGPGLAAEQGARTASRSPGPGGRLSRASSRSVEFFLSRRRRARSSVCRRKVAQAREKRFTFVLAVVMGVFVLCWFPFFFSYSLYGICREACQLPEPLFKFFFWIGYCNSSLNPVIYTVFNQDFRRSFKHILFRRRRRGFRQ
# T2 sequence (P19328 whole entry): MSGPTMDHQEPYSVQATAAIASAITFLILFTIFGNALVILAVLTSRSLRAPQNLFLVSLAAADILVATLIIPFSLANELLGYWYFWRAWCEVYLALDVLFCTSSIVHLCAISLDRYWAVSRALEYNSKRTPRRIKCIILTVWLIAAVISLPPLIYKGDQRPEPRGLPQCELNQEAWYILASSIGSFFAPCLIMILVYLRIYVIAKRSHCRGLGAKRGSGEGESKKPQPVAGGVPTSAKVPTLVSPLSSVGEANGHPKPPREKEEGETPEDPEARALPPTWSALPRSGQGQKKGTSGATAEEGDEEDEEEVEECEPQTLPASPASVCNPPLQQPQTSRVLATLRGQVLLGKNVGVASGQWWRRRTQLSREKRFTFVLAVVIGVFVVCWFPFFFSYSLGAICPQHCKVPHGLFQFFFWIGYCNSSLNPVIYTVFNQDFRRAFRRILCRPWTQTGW
# T2 sequence (P22909 whole entry): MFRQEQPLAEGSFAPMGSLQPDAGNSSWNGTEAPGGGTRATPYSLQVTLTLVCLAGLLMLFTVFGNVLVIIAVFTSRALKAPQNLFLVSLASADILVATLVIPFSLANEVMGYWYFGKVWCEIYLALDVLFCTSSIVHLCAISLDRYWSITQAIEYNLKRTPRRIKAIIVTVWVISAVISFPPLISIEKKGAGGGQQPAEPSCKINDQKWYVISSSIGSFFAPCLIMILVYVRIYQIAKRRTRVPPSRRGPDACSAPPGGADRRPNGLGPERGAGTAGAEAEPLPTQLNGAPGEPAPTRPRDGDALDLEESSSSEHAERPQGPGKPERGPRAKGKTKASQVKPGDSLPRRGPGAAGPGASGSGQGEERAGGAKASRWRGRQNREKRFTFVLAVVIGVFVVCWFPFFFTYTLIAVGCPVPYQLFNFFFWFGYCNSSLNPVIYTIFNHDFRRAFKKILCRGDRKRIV
# Canis familiaris [8] = assay: Compound was tested for anti-apomorphine effect in 3 dogs and the vomiting frequency expressed at a dose of 2.0 mg/kg perorally.; assay type: functional, Canis lupus familiaris; details: route oral; summary of the method: as §2
# Canis familiaris [9] = assay: Compound was tested for anti-apomorphine effect in 3 dogs and the vomiting frequency expressed at a dose of 0.2 mg/kg perorally.; assay type: functional, Canis lupus familiaris; details: route oral; summary of the method: as §2
# Canis familiaris [10] = assay: Compound was tested for anti-apomorphine effect in 3 dogs and the vomiting frequency expressed at a dose of 1.0 mg/kg perorally.; assay type: functional, Canis lupus familiaris; details: route oral; summary of the method: as §2
# [11] = target: Serotonin 2 (5-HT2) receptor (Rattus norvegicus, UniProt P30994+P08909+P14842); assay: Inhibitory activity against 5-hydroxytryptamine 2 receptor by 3H ligand binding experiments.; assay type: protein assay
# Canis familiaris [12] = assay: Compound was tested for anti-apomorphine effect in 8 dogs and the vomiting frequency expressed at a dose of 1.0 mg/kg perorally.; assay type: functional, Canis lupus familiaris; details: route oral; summary of the method: as §2
# Canis familiaris [13] = assay: Compound was tested for anti-apomorphine effect in 8 dogs and the vomiting frequency expressed at a dose of 10.0 mg/kg perorally.; assay type: functional, Canis lupus familiaris; details: route oral; summary of the method: as §2
# D(2) dopamine receptor = D(2) dopamine receptor (Rattus norvegicus, UniProt P61169); assay: Inhibitory activity against dopamine receptor D2 by 3H ligand binding experiments.
# Summary of the method: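 Competition binding used rat striatal synaptic membranes (10 mg wet tissue per assay) with [3H]spiperone. Test compounds spanned 0.01–1000 μM. Assays were started by adding tissue and stopped by rapid glass-fibre filtration with ice-cold buffer washes. Filters were solubilised and radioactivity counted.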
# D(2) dopamine receptor, sequence (P61169 whole entry): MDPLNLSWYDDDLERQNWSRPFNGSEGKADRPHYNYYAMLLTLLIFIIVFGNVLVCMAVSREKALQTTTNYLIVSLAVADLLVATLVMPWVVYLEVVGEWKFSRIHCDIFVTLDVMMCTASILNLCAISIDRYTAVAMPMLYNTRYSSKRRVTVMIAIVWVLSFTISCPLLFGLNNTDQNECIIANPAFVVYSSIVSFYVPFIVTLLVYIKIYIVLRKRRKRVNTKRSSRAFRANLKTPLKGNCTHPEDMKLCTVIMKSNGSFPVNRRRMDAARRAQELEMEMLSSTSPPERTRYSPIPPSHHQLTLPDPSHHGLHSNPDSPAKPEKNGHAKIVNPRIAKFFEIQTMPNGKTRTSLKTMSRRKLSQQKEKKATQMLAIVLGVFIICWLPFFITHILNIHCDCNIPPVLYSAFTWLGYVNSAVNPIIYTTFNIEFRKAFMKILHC
IC50 [1] [µM],IC50 [2] [µM],Structure (SMILES),GE (Rattus norvegicus) [%],ED50 (Canis familiaris [3]) [mg/kg],Vomiting frequency (Canis familiaris [4]),ED50 (Canis familiaris [5]) [mg/kg],Vomiting frequency (Canis familiaris [6]),IC50 [7] [µM],Vomiting frequency (Canis familiaris [8]),Vomiting frequency (Canis familiaris [9]),Vomiting frequency (Canis familiaris [10]),IC50 [11] [µM],Vomiting frequency (Canis familiaris [12]),Vomiting frequency (Canis familiaris [13]),IC50 (D(2) dopamine receptor) [µM]
4.47,0.11,COc1cc(N)c(Cl)cc1C(=O)NC1CCN(CCCOc2ccc(F)cc2)CC1OC (configuration not stated) [CISAPRIDE],47,> 1,6,–,–,–,–,–,–,–,–,–,–
7.8,32.8,CCN(CC)CCNC(=O)c1cc(Cl)c(N)cc1OC [METOCLOPRAMIDE],21,–,–,0.45,4,7.7,0.3,7.7,1.3,–,–,–,–

Structure (SMILES),IC50 [1] [µM],IC50 [2] [µM],GE (Rattus norvegicus) [%],ED50 (Canis familiaris [3]) [mg/kg],Vomiting frequency (Canis familiaris [4]),ED50 (Canis familiaris [5]) [mg/kg],Vomiting frequency (Canis familiaris [6]),IC50 [7] [µM],Vomiting frequency (Canis familiaris [8]),Vomiting frequency (Canis familiaris [9]),Vomiting frequency (Canis familiaris [10]),IC50 [11] [µM],Vomiting frequency (Canis familiaris [12]),Vomiting frequency (Canis familiaris [13]),IC50 (D(2) dopamine receptor) [µM]
CCOc1cc(N)c(Cl)cc1C(=O)NCC1CN(Cc2ccc(F)cc2)CCO1.O=C(O)CC(O)(CC(=O)O)C(=O)O (configuration not stated) [MOSAPRIDE CITRATE],> 100,> 100,–,> 10,–,–,–,> 10,–,–,–,> 100,6.4,6.3,> 100
